Source: PubChem BioAssay
The entries come from a sample that favours hits as a whole.
Insulin prom act: TRM-6 insulin promoter activation | TRM-6 cells, insulin promoter eGFP reporter, imaging; plate-scaled: unstimulated 0, stimulated control 100 | activation, % at 2 µM | 130,000 tested, 0.81% active | AID 1296;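 active = activation at 2 µM above a set limit, confirmed on inspection of the cell images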;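 note: share of cells whose green reporter signal exceeds an intensity cutoff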
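material = TRM-6 human fetal islet cells, insulin promoter–eGFP reporter | input = 1,000 TRM-6 cells seeded per well | benchmarks = stimulated versus unstimulated wells as plate controls | measured by = automated fluorescence imaging of paraformaldehyde-fixed, Hoechst-counterstained cells, green channel | schedule = compound exposure 48 h, 37 °C | reagent = tamoxifen at 0.75 µM added at seeding for reporter induction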
A number is an active result.

Results for CC(C)NC(=O)Cn1c(SCC(=O)c2ccc(F)cc2)nc2ccccc21 ?
Insulin prom act: inactive

How did C/C(CC(=O)NCc1ccc(F)cc1)=N\NC(N)=S do in these assays?
Insulin prom act: inactive

How did CC(C)CNC(=O)c1cccc(NC(=O)C2CCCO2)c1 (centres undefined) do in these assays?
Insulin prom act: 437.9

How did O=C(Nc1cccc(C(F)(F)F)c1)c1ccccc1NC(=O)C1CCCCC1 do in these assays?
Insulin prom act: inactive

What do the screens show for `CCOc1cc(N(CC)CC)ccc1/C=C(/C#N)c1nc2ccccc2[nH]1`?
Insulin prom act: 233

What do the screens show for `COc1ccc(CCC(=O)NNC(=S)Nc2cccc(C(C)=O)c2)cc1`?
Insulin prom act: inactive

How did CCOc1ccc(-c2cc3nc(C4CCN(C(=O)OC(C)(C)C)CC4)c(C(=O)O)cn3n2)cc1 do in these assays?
Insulin prom act: inactive

How did FC(F)(F)c1cccc(-c2nnc(-c3ccccc3)c(N3CCOCC3)n2)c1 do in these assays?
Insulin prom act: 233

What do the screens show for `CCCn1ncc([C@@H]2C[C@H]3CN(Cc4cccc(Cl)c4)C(=O)[C@]34CCCN24)c1C`?
Insulin prom act: inactive

Results for Cc1cc(=O)oc(C)c1C(=O)NCc1c(F)cc(F)cc1F ?
Insulin prom act: 136.4

Results for COCCn1c(=S)[nH]c2cc(OC)c(OC)cc2c1=O ?
Insulin prom act: inactive

What do the screens show for `Cc1ccc(C(=O)NCCSC(C)(C)C)cc1[N+](=O)[O-]`?
Insulin prom act: inactive

How did CC(C)(C)NC(=O)c1ccncc1 do in these assays?
Insulin prom act: inactive

What do the screens show for `COc1ccc(CCNc2cc(=O)[nH]c(N)n2)cc1`?
Insulin prom act: 615.4

How did COCCNC(=S)NC(=O)c1ccc(C(C)(C)C)cc1 do in these assays?
Insulin prom act: inactive

Results for CC(C(=O)OCC(=O)Nc1cccc(S(=O)(=O)N2CCOCC2)c1)N1C(=O)c2ccccc2C1=O (centres undefined) ?
Insulin prom act: inactive

Results for CCCCNC(=S)NNC(=O)c1ccc(Br)o1 ?
Insulin prom act: inactive

What do the screens show for `COc1ccc(NC(=O)C(CCS(C)(=O)=O)N2C(=O)c3ccccc3C2=O)cc1` (centres undefined)?
Insulin prom act: inactive

Results for N#C/C(=C/c1cn(CC(=O)O)c2ccccc12)c1ccc(F)cc1 ?
Insulin prom act: inactive

What do the screens show for `COc1ccc(S(=O)(=O)NCCc2ccc(F)cc2)cc1`?
Insulin prom act: inactive

How did Cn1nc(C(=O)NCc2ccc(F)cc2)c2ccccc2c1=O do in these assays?
Insulin prom act: inactive

Results for COC(=O)Cn1c(C)nc2c(sc3nc(C)cc(C)c32)c1=O ?
Insulin prom act: inactive

What do the screens show for `C#CCSc1nnc(-c2sc(-c3ccccc3)nc2C)n1C`?
Insulin prom act: inactive

How did COC(=O)Cc1ccc(NC(=O)c2cccs2)cc1 do in these assays?
Insulin prom act: 460

How did Cc1c(NC(N)=O)c(=O)n(-c2ccccc2)n1C do in these assays?
Insulin prom act: 247.6

Results for COC(=O)c1cn(CC(=O)N2CCCCCC2)c2ccccc12 ?
Insulin prom act: inactive

Results for Cn1c(CNC(=O)c2ccc(F)cc2)nc2ccccc21 ?
Insulin prom act: inactive

Results for Cc1cc(C)n2nc(-c3ccc(F)cc3)nc2n1 ?
Insulin prom act: inactive

Results for COC(=O)C1CN(S(=O)(=O)c2ccc(C)cc2)CCN1S(=O)(=O)c1ccc(C)cc1 (centres undefined) ?
Insulin prom act: 136

How did Cc1ccc(S(=O)(=O)NCC2NCCc3ccccc32)cc1 (centres undefined) do in these assays?
Insulin prom act: inactive

Results for O=c1c(-c2nnc(SCc3ccc(Cl)c(Cl)c3)o2)cccn1Cc1ccccc1 ?
Insulin prom act: inactive

Results for COc1ccc(NC(=O)CC2C(=O)N(C)C(=S)N2CCc2ccccc2)cc1 (centres undefined) ?
Insulin prom act: inactive

What do the screens show for `CN1/C(=C\C(=O)Nc2ccc(Br)cc2)C(C)(C)c2ccccc21`?
Insulin prom act: inactive

How did CCc1nnc(NC(=O)CSc2nc(-c3ccc(OC)cc3)ns2)s1 do in these assays?
Insulin prom act: inactive

Results for CCOC(=O)c1sc(NC(=O)CCCn2nc([N+](=O)[O-])cc2C)c(C(=O)OCC)c1C ?
Insulin prom act: inactive

What do the screens show for `Cc1ccc(NC(=O)Cc2ncc(C(F)(F)F)cc2Cl)cc1Cl`?
Insulin prom act: inactive

What do the screens show for `Cc1ccc(/C=C2\SC(=S)N(Cc3ccccc3)C2=O)o1`?
Insulin prom act: inactive

What do the screens show for `Cc1cc2cc(CNC(=O)Nc3ccccc3)ccc2[nH]1`?
Insulin prom act: inactive

What do the screens show for `COc1ccc(C(=O)NCC(=O)NCC(=O)OCC(=O)C(C)(C)C)cc1`?
Insulin prom act: inactive
